We go through three molecules from ChEMBL document CHEMBL1255370, “Activity of pradofloxacin against Porphyromonas and Prevotella spp. Implicated in periodontal disease in dogs: susceptibility test data from a European multicenter study” (2008).

For test [1], the system named is Porphyromonas. The test can be described thus: Antimicrobial activity against Porphyromonas isolated from canine periodontal pockets after 48 hrs by agar dilution method. In kind it is functional. An outline of the steps:
(§1)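 Isolates came from canine periodontal pockets (2004–2006, six countries; dogs without antimicrobials for ≥4 weeks), cultured anaerobically at 35 ± 1°C and identified by Biolog. MICs were found by CLSI M11-A6 agar dilution on brucella blood agar with hemin and vitamin K, using a multipoint inoculator under strict anaerobiosis for up to 48 h. QC strains were B. fragilis ATCC 25285 and E. lentum ATCC 43055.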
(In general: Agar dilution tests growth on a series of plates holding different concentrations.)

The subject of test [2] is Prevotella intermedia. The test can be described thus: Antimicrobial activity against Prevotella intermedia isolated from canine periodontal pockets after 48 hrs by agar dilution method. In kind it is functional. In short, it runs like this: as §1
For test [3], the system named is Prevotella oulorum. Kind of test: Antimicrobial activity against Prevotella oulorum isolated from canine periodontal pockets after 48 hrs by agar dilution method. In kind it is functional. To be noted: Segatella oulorum. In short, it runs like this:
as §1

Test [4] has as its system Bacteroides zoogleoformans. The test can be described thus: Antimicrobial activity against Bacteroides zoogleoformans isolated from canine periodontal pockets after 48 hrs by agar dilution method. In kind it is functional. An outline of the steps: as §1
The test system of test [5] is Prevotella buccae. The test can be described thus: Antimicrobial activity against Prevotella buccae isolated from canine periodontal pockets after 48 hrs by agar dilution method. In kind it is functional. To be noted: Segatella buccae. An outline of the steps:
as §1

In test [6] the test system is Porphyromonas levii. The test can be described thus: Antimicrobial activity against Porphyromonas levii isolated from canine periodontal pockets after 48 hrs by agar dilution method. In kind it is functional. An outline of the steps:
as §1

The subject of test [7] is Prevotella denticola. Kind of test: Antimicrobial activity against Prevotella denticola isolated from canine periodontal pockets after 48 hrs by agar dilution method. In kind it is functional. In short, it runs like this: as §1
For test [8], the system named is Porphyromonas macacae. Kind of test: Antimicrobial activity against Porphyromonas macacae isolated from canine periodontal pockets after 48 hrs by agar dilution method. In kind it is functional. In short, it runs like this:
as §1

Test [9] relates to Bacteroides heparinolyticus. Kind of test: Antimicrobial activity against Bacteroides heparinolyticus isolated from canine periodontal pockets after 48 hrs by agar dilution method. In kind it is functional. The settings on record: Prevotella heparinolytica. In short, it runs like this:
as §1

In test [10] the test system is Porphyromonas gingivalis. Kind of test: Antimicrobial activity against Porphyromonas gingivalis isolated from canine periodontal pockets after 48 hrs by agar dilution method.
The subject of test [11] is Porphyromonas macacae. Kind of test: Antimicrobial activity against Porphyromonas salivosa isolated from canine periodontal pockets after 48 hrs by agar dilution method. In kind it is functional. An outline of the steps: as §1
Test [12] relates to Porphyromonas circumdentaria. The test can be described thus: Antimicrobial activity against Porphyromonas circumdentaria isolated from canine periodontal pockets after 48 hrs by agar dilution method. In kind it is functional. In short, it runs like this:
as §1

Test [13] has as its system Prevotella oris. Kind of test: Antimicrobial activity against Prevotella oris isolated from canine periodontal pockets after 48 hrs by agar dilution method. In kind it is functional. The settings on record: Segatella oris. An outline of the steps: as §1
Test [14] has as its system Porphyromonas asaccharolytica. The test can be described thus: Antimicrobial activity against Porphyromonas asaccharolyticus isolated from canine periodontal pockets after 48 hrs by agar dilution method. In kind it is functional. An outline of the steps:
as §1

In test [15] the test system is Prevotella disiens. The test can be described thus: Antimicrobial activity against Prevotella disiens isolated from canine periodontal pockets after 48 hrs by agar dilution method. In kind it is functional. An outline of the steps:
as §1

For test [16], the system named is Prevotella sp. Kind of test: Antimicrobial activity against Prevotella sp. isolated from canine periodontal pockets after 48 hrs by agar dilution method. In kind it is functional. In short, it runs like this:
as §1

Test [17] relates to Hoylesella loescheii. The test can be described thus: Antimicrobial activity against Prevotella loescheii isolated from canine periodontal pockets after 48 hrs by agar dilution method. In kind it is functional. An outline of the steps: as §1
Test [18] deals with Prevotella corporis. Kind of test: Antimicrobial activity against Prevotella corporis isolated from canine periodontal pockets after 48 hrs by agar dilution method. In kind it is functional. An outline of the steps:
as §1

In test [19] the test system is Prevotella nigrescens. Kind of test: Antimicrobial activity against Prevotella nigrescens isolated from canine periodontal pockets after 48 hrs by agar dilution method. In kind it is functional. In short, it runs like this:
as §1

Test [20] relates to Hoylesella oralis. The test can be described thus: Antimicrobial activity against Prevotella oralis isolated from canine periodontal pockets after 48 hrs by agar dilution method. In kind it is functional. An outline of the steps:
as §1

≈ marks a conversion by molar mass, not a printed value.

Broadly, the MIC90 is the lowest concentration that inhibits either 90% of growth or 90% of the strains tested, depending on the study. As to `NC1CCN(c2c(F)cc3c(=O)c(C(=O)O)cn(C4CC4)c3c2Cl)C1` (configuration not stated) [CLINAFLOXACIN], the MIC90 in test [1] is 0.125 µg/mL (≈ 0.342 µM).
What is called MIC is the lowest concentration found to suppress growth. Usually MIC50 stands for the lowest concentration that inhibits either 50% of growth or 50% of the strains tested, depending on the study. Low values mean greater potency, high ones weaker potency. `Cc1ncc([N+](=O)[O-])n1CCO` [METRONIDAZOLE]: the MIC in test [2] is ≤ 0.016 µg/mL; in [3], 0.25 µg/mL (≈ 1.46 µM); in test [4], 0.125 µg/mL (≈ 0.73 µM); in [5], 0.5 µg/mL (≈ 2.92 µM); in test [17] it was 0.062 µg/mL (≈ 0.362 µM). Further, the MIC50 in test [2] was ≤ 0.016 µg/mL; in [6] it was 0.062 µg/mL (≈ 0.362 µM); in [7], 0.125 µg/mL (≈ 0.73 µM); in test [8] it was 0.125 µg/mL (≈ 0.73 µM); in test [9], 0.25 µg/mL (≈ 1.46 µM); in test [10], 0.062 µg/mL (≈ 0.362 µM). Moreover, the MIC50 in test [11] was determined as 0.25 µg/mL (≈ 1.46 µM); in [12], 0.125 µg/mL (≈ 0.73 µM); in test [13], 0.5 µg/mL (≈ 2.92 µM); in test [14], 0.031 µg/mL (≈ 0.181 µM); in test [15], 0.062 µg/mL (≈ 0.362 µM); in test [16], 0.25 µg/mL (≈ 1.46 µM). Further, the MIC50 in [18] came out at 0.062 µg/mL (≈ 0.362 µM); in test [19], 0.125 µg/mL (≈ 0.73 µM); in test [20], 0.25 µg/mL (≈ 1.46 µM). Besides, the MIC90 is 0.125 µg/mL (≈ 0.73 µM) in [6]; 0.25 µg/mL (≈ 1.46 µM) in test [8]; 0.5 µg/mL (≈ 2.92 µM) in [9]; 0.25 µg/mL (≈ 1.46 µM) in [10]; 0.5 µg/mL (≈ 2.92 µM) in test [11]; 0.25 µg/mL (≈ 1.46 µM) in [12]. In addition, the MIC90 in test [14] turned out to be 0.125 µg/mL (≈ 0.73 µM); in test [16], 0.5 µg/mL (≈ 2.92 µM); in [18], 0.25 µg/mL (≈ 1.46 µM); in test [19], 0.5 µg/mL (≈ 2.92 µM).
On to `N#Cc1c(N2C[C@@H]3CCCN[C@@H]3C2)c(F)cc2c(=O)c(C(=O)O)cn(C3CC3)c12` [PRADOFLOXACIN], for which the MIC50 in [2] was 0.031 µg/mL (≈ 0.0782 µM); in test [6] it was 0.062 µg/mL (≈ 0.156 µM); in test [7], 0.062 µg/mL (≈ 0.156 µM); in test [8], 0.062 µg/mL (≈ 0.156 µM); in test [9], 0.062 µg/mL (≈ 0.156 µM); in [10], 0.031 µg/mL (≈ 0.0782 µM). The MIC50 in test [11] is 0.125 µg/mL (≈ 0.315 µM); in test [12], 0.062 µg/mL (≈ 0.156 µM); in [13], 0.062 µg/mL (≈ 0.156 µM); in [14] it was 0.062 µg/mL (≈ 0.156 µM); in [15], 0.062 µg/mL (≈ 0.156 µM); in [16] it was 0.062 µg/mL (≈ 0.156 µM). For the same molecule, the MIC50 in test [18], in test [19] and in test [20] was 0.062 µg/mL (≈ 0.156 µM) in each case. Moreover, the MIC turned out to be 0.031 µg/mL (≈ 0.0782 µM) in test [3]; 0.125 µg/mL (≈ 0.315 µM) in [4]; 0.25 µg/mL (≈ 0.631 µM) in test [5]; 0.062 µg/mL (≈ 0.156 µM) in test [7]; 0.062 µg/mL (≈ 0.156 µM) in test [17]; 0.062 µg/mL (≈ 0.156 µM) in test [20]. Moreover, the MIC90 in test [6] was determined as 0.125 µg/mL (≈ 0.315 µM); in [8] it was 0.125 µg/mL (≈ 0.315 µM); in test [9], 0.25 µg/mL (≈ 0.631 µM); in test [10], 0.125 µg/mL (≈ 0.315 µM); in test [11], 0.125 µg/mL (≈ 0.315 µM); in test [12] it was 0.25 µg/mL (≈ 0.631 µM). In addition, the MIC90 in test [14] was determined as 0.062 µg/mL (≈ 0.156 µM); in test [16] it was 0.25 µg/mL (≈ 0.631 µM); in test [18], 0.125 µg/mL (≈ 0.315 µM); in test [19], 0.25 µg/mL (≈ 0.631 µM).
